ChEMBL document CHEMBL1150309, “Design, synthesis, and biological evaluation of thiophene analogues of chalcones” (Bioorg Med Chem, 2008)

What was measured:
CCRF-CEM = assay: Antiproliferative activity against human CEM cells after 2 days; format: functional, cell-based; settings: 48 h
Outline: (§1)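 Cells suspended at 300,000–500,000 cells/mL of culture medium and mixed 1:1 with dilutions of compound. Incubated 2 days at 37 °C, then cell number counted with a Coulter counter. IC50 is the concentration giving 50% inhibition of proliferation. Values are means from dose–response curves of at least three independent experiments.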

HeLa = assay: Antiproliferative activity against human HeLa cells after 2 days; format: functional, cell-based; settings: 48 h; outline: as §1
FM3A = assay: Antiproliferative activity against mouse FM3A cells after 2 days; format: functional, cell-based; settings: 48 h; outline: as §1
L1210 = assay: Antiproliferative activity against mouse L1210 cells after 2 days; format: functional, cell-based; settings: L1210, 48 h; outline: as §1
MOLT-4 = assay: Antiproliferative activity against human MOLT4 cells after 2 days; format: functional, cell-based; settings: MOLT-4, 48 h; outline: as §1
K562 [1] = assay: Cell cycle arrest in human K562 cells assessed as accumulation at S phase at 1.5 uM after 24 hrs by flow cytometry; format: functional
K562 [2] = assay: Cell cycle arrest in human K562 cells assessed as accumulation at G0/G1 phase at 1.5 uM after 24 hrs by flow cytometry; format: functional
Bos taurus = species: Bos taurus; assay: Displacement of [3H]colchicine from bovine brain tubulin at 1 uM
Outline: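 Bovine brain tubulin (1 µM) incubated with compound at 1 µM and [³H]colchicine at 5 µM. Result is reported as percent inhibition of colchicine binding.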

K562 [3] = assay: Cell cycle arrest in human K562 cells assessed as accumulation at G2/M phase at 1.5 uM after 24 hrs by flow cytometry; format: functional
[4] = Inhibition of bovine brain tubulin polymerization for 20 mins; set-up: species or system Bos taurus
Outline: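 Bovine brain tubulin (10 µM) preincubated with varying compound concentrations in glutamate buffer at 30 °C, then cooled to 0 °C. GTP added and mixtures warmed to 30 °C in cuvettes while assembly was followed by turbidity. IC50 is the concentration that halves the extent of assembly after 20 min.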

K562 [5] = assay: Cell cycle arrest in human K562 cells assessed as accumulation at G2/M phase at 1.3 uM after 24 hrs by flow cytometry; format: functional
K562 [6] = assay: Cell cycle arrest in human K562 cells assessed as accumulation at G0/G1phase at 1.3 uM after 24 hrs by flow cytometry; format: functional
K562 [7] = assay: Cell cycle arrest in human K562 cells assessed as accumulation at S phase at 1.3 uM after 24 hrs by flow cytometry; format: functional
K562 [8] = assay: Cell cycle arrest in human K562 cells assessed as accumulation at G0/G1 phase at 2.2 uM after 24 hrs by flow cytometry; format: functional
K562 [9] = assay: Cell cycle arrest in human K562 cells assessed as accumulation at G2/M phase at 2.2 uM after 24 hrs by flow cytometry; format: functional
K562 [10] = assay: Cell cycle arrest in human K562 cells assessed as accumulation at S phase at 2.2 uM after 24 hrs by flow cytometry; format: functional
K562 [11] = assay: Cell cycle arrest in human K562 cells assessed as accumulation at G0/G1 phase at 1.7 uM after 24 hrs by flow cytometry; format: functional
K562 [12] = assay: Cell cycle arrest in human K562 cells assessed as accumulation at S phase at 1.7 uM after 24 hrs by flow cytometry; format: functional
K562 [13] = assay: Cell cycle arrest in human K562 cells assessed as accumulation at G2/M phase at 1.7 uM after 24 hrs by flow cytometry; format: functional
K562 [14] = assay: Cell cycle arrest in human K562 cells assessed as accumulation at G2/M phase at 2.1 uM after 24 hrs by flow cytometry; format: functional
K562 [15] = assay: Cell cycle arrest in human K562 cells assessed as accumulation at G0/G1 phase at 2.1uM after 24 hrs by flow cytometry; format: functional
K562 [16] = assay: Cell cycle arrest in human K562 cells assessed as accumulation at S phase at 2.1uM after 24 hrs by flow cytometry; format: functional
K562 [17] = assay: Cell cycle arrest in human K562 cells assessed as accumulation at G2/M phase at 1.0 uM after 24 hrs by flow cytometry; format: functional
K562 [18] = assay: Cell cycle arrest in human K562 cells assessed as accumulation at G0/G1 phase at 1.0 uM after 24 hrs by flow cytometry; format: functional
K562 [19] = assay: Cell cycle arrest in human K562 cells assessed as accumulation at S phase at 1.0 uM after 24 hrs by flow cytometry; format: functional
K562 [20] = assay: Cell cycle arrest in human K562 cells assessed as accumulation at G2/M phase at 1.4 uM after 24 hrs by flow cytometry; format: functional
K562 [21] = assay: Cell cycle arrest in human K562 cells assessed as accumulation at G0/G1 phase at 1.4 uM after 24 hrs by flow cytometry; format: functional
K562 [22] = assay: Cell cycle arrest in human K562 cells assessed as accumulation at S phase at 1.4 uM after 24 hrs by flow cytometry; format: functional

Row | SMILES | IC50 (CCRF-CEM) [nM] | IC50 (HeLa) [nM] | IC50 (FM3A) [nM] | IC50 (L1210) [nM] | IC50 (MOLT-4) [nM] | inhibition (Bos taurus) [%] | IC50 [4] [nM] | other results
1 | COc1cc(C(=O)/C=C/c2ccc(F)cc2)cc(OC)c1OC | > 10000 | > 10000 | > 10000 | > 10000 | > 10000 |  |  | 
2 | COc1ccccc1-c1ccc(C(=O)c2cc(OC)c(OC)c(OC)c2)s1 | 370 | 160 | 440 | 510 | 180 | 74 | 1300 | Activity (K562 [1]): 31%; Activity (K562 [2]): 12%; Activity (K562 [3]): 62%
3 | COc1ccc(/C=C/C(=O)c2cc(OC)c(OC)c(OC)c2)cc1OC | 1900 | 2000 | 10000 | 8100 | 3100 |  |  | 
4 | COc1cc(C(=O)c2ccc(-c3ccccc3)s2)cc(OC)c1OC | 480 | 310 | 460 | 560 | 400 | 74 | 1500 | Activity (K562 [5]): 18%; Activity (K562 [6]): 34%; Activity (K562 [7]): 48%
5 | COc1cc(C(=O)c2ccc(-c3ccc(F)cc3)s2)cc(OC)c1OC | 560 | 300 | 1100 | 590 | 400 | 66 | 1100 | Activity (K562 [8]): 48%; Activity (K562 [9]): 21%; Activity (K562 [10]): 31%
6 | COc1cc(C(=O)c2ccc(-c3cccc(F)c3)s2)cc(OC)c1OC | 2100 | 1700 | 5600 | 2400 | 1200 |  |  | 
7 | COc1cc(C(=O)c2ccc(-c3cccs3)s2)cc(OC)c1OC | 430 | 470 | 460 | 530 | 300 | 82 | 800 | Activity (K562 [11]): 8%; Activity (K562 [12]): 17%; Activity (K562 [13]): 75%
8 | COc1ccc(-c2ccc(C(=O)c3cc(OC)c(OC)c(OC)c3)s2)cc1OC | 540 | 500 | 960 | 520 | 380 | 28 | 3000 | Activity (K562 [14]): 57%; Activity (K562 [15]): 16%; Activity (K562 [16]): 27%
9 | COc1cccc(/C=C/C(=O)c2cc(OC)c(OC)c(OC)c2)c1 | 2200 | 3700 | 11000 | 4300 | 3100 |  |  | 
10 | COc1ccc(/C=C/C(=O)c2cc(OC)c(OC)c(OC)c2)cc1 | 1500 | 1300 | 8400 | 2800 | 1400 |  |  | 
11 | COc1ccccc1/C=C/C(=O)c1cc(OC)c(OC)c(OC)c1 | 1800 | 1400 | 7900 | 2100 | 1900 |  |  | 
12 | COc1cc(C(=O)c2ccc(-c3ccc([N+](=O)[O-])cc3)s2)cc(OC)c1OC | > 10000 | > 10000 | > 10000 | > 10000 | > 10000 |  |  | 
13 | COc1ccc(-c2ccc(C(=O)c3cc(OC)c(OC)c(OC)c3)s2)cc1 | 2200 | 1000 | 2400 | 2300 | 460 |  |  | 
14 | COc1cccc(-c2ccc(C(=O)c3cc(OC)c(OC)c(OC)c3)s2)c1 | 2000 | 1400 | 2400 | 2500 | 1800 |  |  | 
15 | COc1cc(C(=O)c2ccc(-c3cccc([N+](=O)[O-])c3)s2)cc(OC)c1OC | 1800 | 1400 | 2400 | 2100 | 1700 |  |  | 
16 | COc1cc(C(=O)c2ccc(-c3ccsc3)s2)cc(OC)c1OC | 1300 | 1100 | 1800 | 1300 | 370 |  |  | 
17 | COc1cc(C(=O)c2ccc(-c3ccccc3Cl)s2)cc(OC)c1OC | 490 | 1600 | 1700 | 750 | 1000 |  |  | 
18 | COc1cc(C(=O)c2ccc(-c3ccccc3F)s2)cc(OC)c1OC | 480 | 1400 | 870 | 520 | 330 | 66 | 2000 | Activity (K562 [17]): 81%; Activity (K562 [18]): 8%; Activity (K562 [19]): 11%
19 | COc1cc(C(=O)/C=C/c2ccccc2)cc(OC)c1OC | > 10000 | > 10000 | > 10000 | > 10000 | > 10000 |  |  | 
20 | COc1cc(C(=O)/C=C/c2ccc(Cl)cc2)cc(OC)c1OC | > 10000 | > 10000 | > 10000 | > 10000 | > 10000 |  |  | 
21 | COc1cc(C(=O)c2ccc(-c3ccc(C)cc3)s2)cc(OC)c1OC | 360 | 410 | 470 | 490 | 380 | 74 | 800 | Activity (K562 [20]): 85%; Activity (K562 [21]): 8%; Activity (K562 [22]): 7%
22 | COc1ccc(/C=C\c2cc(OC)c(OC)c(OC)c2)cc1O [COMBRETASTATIN A4] |  |  |  |  |  |  | 1400 | 
23 | COc1cc(C(=O)c2ccc(-c3ccc(Cl)cc3)s2)cc(OC)c1OC | 2300 | 1500 | 4600 | 2200 | 1300 |  |  | 
